Experiments:
[1] = Positive allosteric modulation of cynomolgus monkey M4 receptor assessed as increase in acetylcholine-induced calcium mobilization; parameters: species or system Macaca fascicularis
In short: (§1)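 M4 PAM concentration-response curves measured by calcium mobilization at the stated species' receptor. Potency reported as EC50/pEC50 and efficacy as % of acetylcholine maximum.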

[2] = molecular target: T1, Muscarinic acetylcholine receptor M4 (Homo sapiens, UniProt P08173); experiment: Positive allosteric modulation of human M4 receptor expressed in CHO cells coexpressing Gqi5 assessed as increase in acetylcholine-induced calcium mobilization; format: functional, cell-based; settings: read-out: EC50
T1 sequence (P08173 whole entry): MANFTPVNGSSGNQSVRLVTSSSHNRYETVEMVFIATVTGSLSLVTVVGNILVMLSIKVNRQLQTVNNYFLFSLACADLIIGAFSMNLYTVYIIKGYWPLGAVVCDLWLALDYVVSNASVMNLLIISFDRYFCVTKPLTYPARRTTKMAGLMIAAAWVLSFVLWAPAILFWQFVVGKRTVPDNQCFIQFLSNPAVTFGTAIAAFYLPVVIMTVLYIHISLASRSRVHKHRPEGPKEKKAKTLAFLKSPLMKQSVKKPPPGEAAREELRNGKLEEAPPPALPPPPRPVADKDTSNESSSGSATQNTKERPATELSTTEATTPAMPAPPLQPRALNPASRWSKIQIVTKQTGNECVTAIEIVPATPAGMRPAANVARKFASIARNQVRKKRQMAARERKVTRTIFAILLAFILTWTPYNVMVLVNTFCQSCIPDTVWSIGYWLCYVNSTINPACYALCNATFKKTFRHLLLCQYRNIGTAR
In short: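 Calcium mobilization in CHO cells expressing hM4 with Gqi5. Compound added in presence of a fixed EC20 concentration of acetylcholine. Values are means of three independent experiments, each run in triplicate.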

[3] = Ratio of unbound CSF to plasma concentration in dog at 3 mg/kg, iv or po at 2 hrs post dose; format: ADME, organism-based, Canis lupus familiaris
In short: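 CNS penetration in dog by terminal study at 2.0 hr. Brain:plasma Kp, Kp,uu and unbound CSF:plasma ratio determined.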

[4] = Drug metabolism in human cryopreserved hepatocytes assessed as metabolite M8 formation; format: ADME, cell-based, Hepatocyte
[5] = Aqueous solubility of the compound at pH 7.4; format: physicochemical; settings: buffer
[6] = molecular target: Cytochrome P450 2D6 (Homo sapiens, UniProt P10635); experiment: Inhibition of CYP2D6 (unknown origin); format: ADME
Cytochrome P450 2D6, sequence (P10635 whole entry): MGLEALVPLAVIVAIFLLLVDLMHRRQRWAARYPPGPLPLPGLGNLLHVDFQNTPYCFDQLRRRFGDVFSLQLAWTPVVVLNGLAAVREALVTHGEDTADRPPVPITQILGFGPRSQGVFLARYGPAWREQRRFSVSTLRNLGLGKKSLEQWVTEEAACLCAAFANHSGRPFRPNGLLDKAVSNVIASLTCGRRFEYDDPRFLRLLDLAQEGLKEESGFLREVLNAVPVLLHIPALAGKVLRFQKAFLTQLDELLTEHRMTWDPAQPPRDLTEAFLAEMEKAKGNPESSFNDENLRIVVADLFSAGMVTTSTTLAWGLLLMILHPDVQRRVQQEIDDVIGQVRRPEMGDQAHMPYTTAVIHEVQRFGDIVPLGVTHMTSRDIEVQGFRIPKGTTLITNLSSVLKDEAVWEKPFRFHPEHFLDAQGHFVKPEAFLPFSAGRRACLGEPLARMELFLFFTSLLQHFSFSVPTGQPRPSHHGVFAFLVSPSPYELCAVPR

[7] = Oral bioavailability in rat at 10 mg/kg; format: ADME, organism-based; settings: in vivo
In short: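 Rat oral bioavailability from a 10 mg/kg solution dose. Separately, the HCl salt was dosed as a suspension.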

[8] = molecular target: Muscarinic acetylcholine receptor M1 (Rattus norvegicus, UniProt P08482); experiment: Activity at rat M1 receptor
Muscarinic acetylcholine receptor M1, sequence (P08482 whole entry): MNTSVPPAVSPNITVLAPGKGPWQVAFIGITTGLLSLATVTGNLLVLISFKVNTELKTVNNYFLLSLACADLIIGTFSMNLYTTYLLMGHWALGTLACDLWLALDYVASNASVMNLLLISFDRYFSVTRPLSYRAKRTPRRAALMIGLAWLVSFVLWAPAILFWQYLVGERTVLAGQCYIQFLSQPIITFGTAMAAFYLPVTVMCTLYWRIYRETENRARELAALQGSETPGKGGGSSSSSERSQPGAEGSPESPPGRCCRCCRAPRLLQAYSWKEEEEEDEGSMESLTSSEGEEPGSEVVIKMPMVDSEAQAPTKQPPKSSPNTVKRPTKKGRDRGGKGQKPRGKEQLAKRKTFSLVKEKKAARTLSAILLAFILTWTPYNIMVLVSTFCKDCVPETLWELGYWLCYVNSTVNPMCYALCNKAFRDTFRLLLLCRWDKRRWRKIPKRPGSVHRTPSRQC

[9] = Drug metabolism in human cryopreserved hepatocytes assessed as metabolite M2 formation; format: ADME, cell-based, Hepatocyte
[10] = Brain to plasma permeability coefficient, Kp of the compound in Sprague-Dawley rat at 0.1 to 0.2 mg/kg, iv measured at 0.25 hrs post dose; format: ADME, organism-based
In short: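 Sprague-Dawley rats were dosed IV at 0.1–0.2 mg/kg, with brain and plasma sampled at 0.25 hr. Brain:plasma Kp was calculated, with Kp,uu where unbound fractions were available.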

[11] = Drug metabolism in human cryopreserved hepatocytes assessed as metabolite M6 formation; format: ADME, cell-based, Hepatocyte
[12] = Drug metabolism in rat cryopreserved hepatocytes assessed as metabolite M3 formation; format: ADME, cell-based, Hepatocyte
[13] = molecular target: Muscarinic acetylcholine receptor M2 (Homo sapiens, UniProt P08172); experiment: Activity at human M2 receptor
Muscarinic acetylcholine receptor M2 (Homo sapiens, UniProt P08172), sequence (P08172 whole entry): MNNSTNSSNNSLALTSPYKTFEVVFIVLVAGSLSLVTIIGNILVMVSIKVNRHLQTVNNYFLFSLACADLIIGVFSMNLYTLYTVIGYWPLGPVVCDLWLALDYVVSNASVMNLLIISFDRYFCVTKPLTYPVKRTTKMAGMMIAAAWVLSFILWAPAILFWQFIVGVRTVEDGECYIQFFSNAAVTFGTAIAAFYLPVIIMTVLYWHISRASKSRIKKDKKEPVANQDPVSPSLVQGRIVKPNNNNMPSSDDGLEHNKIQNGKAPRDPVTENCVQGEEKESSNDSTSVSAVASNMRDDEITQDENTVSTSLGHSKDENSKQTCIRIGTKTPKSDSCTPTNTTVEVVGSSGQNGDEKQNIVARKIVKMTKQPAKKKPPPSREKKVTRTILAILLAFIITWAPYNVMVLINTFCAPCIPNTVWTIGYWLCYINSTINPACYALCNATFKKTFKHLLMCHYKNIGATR

[14] = tested on: Rattus norvegicus; experiment: Elimination half-life in Sprague-Dawley rat at 0.1 to 1 mg/kg, iv; format: ADME, organism-based; settings: in vivo
[15] = molecular target: Muscarinic acetylcholine receptor M2 (Rattus norvegicus, UniProt P10980); experiment: Activity at rat M2 receptor
Muscarinic acetylcholine receptor M2 (Rattus norvegicus, UniProt P10980), sequence (P10980 whole entry): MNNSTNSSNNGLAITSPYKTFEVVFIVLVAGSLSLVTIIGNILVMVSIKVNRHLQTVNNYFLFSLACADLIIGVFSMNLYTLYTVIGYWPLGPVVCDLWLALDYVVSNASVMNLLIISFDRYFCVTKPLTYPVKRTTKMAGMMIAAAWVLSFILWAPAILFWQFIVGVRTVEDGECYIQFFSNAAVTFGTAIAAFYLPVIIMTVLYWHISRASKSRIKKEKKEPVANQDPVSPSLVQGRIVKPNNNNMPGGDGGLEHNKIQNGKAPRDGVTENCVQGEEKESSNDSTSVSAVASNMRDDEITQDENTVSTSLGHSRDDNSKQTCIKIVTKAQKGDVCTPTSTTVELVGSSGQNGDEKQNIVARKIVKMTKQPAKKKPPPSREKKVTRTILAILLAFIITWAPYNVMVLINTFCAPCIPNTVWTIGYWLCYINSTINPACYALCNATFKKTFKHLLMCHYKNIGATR

[16] = tested on: Salmonella typhimurium; experiment: Mutagenicity in Salmonella typhimurium TA100 in presence of S9 fraction by mini-Ames test; format: toxicity; settings: salmonella enterica subsp. enterica serovar typhimurium
In short: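 Mini-Ames mutagenicity assay in Salmonella typhimurium strains TA98 and TA100, run with and without S9 metabolic activation.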

[17] = molecular target: T2, Cytochrome P450 1A2 (Homo sapiens, UniProt P05177); experiment: Inhibition of CYP1A2 (unknown origin); format: ADME
T2 sequence (P05177 whole entry): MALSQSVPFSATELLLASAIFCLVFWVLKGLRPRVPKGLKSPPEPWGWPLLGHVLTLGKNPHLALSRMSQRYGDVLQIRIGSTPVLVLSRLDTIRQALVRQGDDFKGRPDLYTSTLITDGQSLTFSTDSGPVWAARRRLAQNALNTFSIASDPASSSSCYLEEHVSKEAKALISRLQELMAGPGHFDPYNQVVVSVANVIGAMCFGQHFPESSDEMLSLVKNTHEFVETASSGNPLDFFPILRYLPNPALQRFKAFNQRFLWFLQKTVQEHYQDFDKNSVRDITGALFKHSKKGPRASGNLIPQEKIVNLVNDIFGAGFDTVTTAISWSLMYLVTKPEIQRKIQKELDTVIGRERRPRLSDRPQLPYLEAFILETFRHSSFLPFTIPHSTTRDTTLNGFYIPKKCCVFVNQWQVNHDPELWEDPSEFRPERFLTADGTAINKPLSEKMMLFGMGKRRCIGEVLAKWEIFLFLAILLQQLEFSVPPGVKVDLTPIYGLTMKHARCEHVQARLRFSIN

[18] = Drug metabolism in human cryopreserved hepatocytes assessed as metabolite M7 formation; format: ADME, cell-based, Hepatocyte
[19] = molecular target: Muscarinic acetylcholine receptor M5 (Rattus norvegicus, UniProt P08911); experiment: Activity at rat M5 receptor
Muscarinic acetylcholine receptor M5, sequence (P08911 whole entry): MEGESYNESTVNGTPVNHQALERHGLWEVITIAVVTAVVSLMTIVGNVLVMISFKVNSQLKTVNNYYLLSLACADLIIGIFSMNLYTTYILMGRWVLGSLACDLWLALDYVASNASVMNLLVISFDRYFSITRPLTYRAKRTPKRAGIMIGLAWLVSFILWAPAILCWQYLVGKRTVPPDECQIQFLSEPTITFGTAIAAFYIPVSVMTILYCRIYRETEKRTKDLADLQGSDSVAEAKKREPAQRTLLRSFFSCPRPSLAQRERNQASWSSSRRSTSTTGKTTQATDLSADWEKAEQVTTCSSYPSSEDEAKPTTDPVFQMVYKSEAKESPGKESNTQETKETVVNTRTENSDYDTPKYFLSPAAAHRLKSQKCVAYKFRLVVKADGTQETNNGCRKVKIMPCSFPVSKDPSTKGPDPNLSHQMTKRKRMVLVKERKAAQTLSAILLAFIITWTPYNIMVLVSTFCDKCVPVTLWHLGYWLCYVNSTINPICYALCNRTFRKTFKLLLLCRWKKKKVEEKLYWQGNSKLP

[20] = molecular target: Cytochrome P450 3A4 (Homo sapiens, UniProt P08684); experiment: Inhibition of CYP3A4 (unknown origin); format: ADME
Cytochrome P450 3A4, sequence (P08684 whole entry): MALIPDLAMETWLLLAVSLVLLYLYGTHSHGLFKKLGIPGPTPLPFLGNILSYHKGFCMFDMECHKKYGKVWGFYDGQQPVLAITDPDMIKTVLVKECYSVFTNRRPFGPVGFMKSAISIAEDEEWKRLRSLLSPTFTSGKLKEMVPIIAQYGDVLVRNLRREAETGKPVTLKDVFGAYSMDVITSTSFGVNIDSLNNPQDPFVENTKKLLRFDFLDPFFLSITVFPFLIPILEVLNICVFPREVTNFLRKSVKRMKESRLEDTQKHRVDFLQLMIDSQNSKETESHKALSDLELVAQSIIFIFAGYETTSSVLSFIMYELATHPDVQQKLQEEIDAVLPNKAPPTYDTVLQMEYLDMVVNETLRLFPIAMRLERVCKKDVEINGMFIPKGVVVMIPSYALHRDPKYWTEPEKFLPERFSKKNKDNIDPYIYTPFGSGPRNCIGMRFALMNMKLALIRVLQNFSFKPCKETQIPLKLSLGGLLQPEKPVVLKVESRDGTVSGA

[21] = Unbound plasma concentration in human; format: ADME, cell-free
[22] = Drug metabolism in cynomolgus monkey cryopreserved hepatocytes assessed as metabolite M6 formation; format: ADME, cell-based, Macaca fascicularis, Hepatocyte
[23] = Drug metabolism in rat cryopreserved hepatocytes assessed as metabolite M5 formation; format: ADME, cell-based, Hepatocyte
[24] = Drug metabolism in human cryopreserved hepatocytes assessed as metabolite M5 formation; format: ADME, cell-based, Hepatocyte
[25] = molecular target: CYP3A4 (Homo sapiens, UniProt P08684); experiment: Induction of CYP3A4 in cryopreserved human hepatocytes measured after 48 hrs; format: ADME, cell-based
CYP3A4, sequence (P08684 whole entry): as above
In short: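 Cryopreserved human hepatocytes incubated for 48 hr, with enzyme activity as read-out. Induction expressed as EC50 and Emax.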

[26] = Drug metabolism in cynomolgus monkey cryopreserved hepatocytes assessed as metabolite M5 formation; format: ADME, cell-based, Macaca fascicularis, Hepatocyte
[27] = molecular target: Muscarinic acetylcholine receptor M3 (Rattus norvegicus, UniProt P08483); experiment: Activity at rat M3 receptor
Muscarinic acetylcholine receptor M3, sequence (P08483 whole entry): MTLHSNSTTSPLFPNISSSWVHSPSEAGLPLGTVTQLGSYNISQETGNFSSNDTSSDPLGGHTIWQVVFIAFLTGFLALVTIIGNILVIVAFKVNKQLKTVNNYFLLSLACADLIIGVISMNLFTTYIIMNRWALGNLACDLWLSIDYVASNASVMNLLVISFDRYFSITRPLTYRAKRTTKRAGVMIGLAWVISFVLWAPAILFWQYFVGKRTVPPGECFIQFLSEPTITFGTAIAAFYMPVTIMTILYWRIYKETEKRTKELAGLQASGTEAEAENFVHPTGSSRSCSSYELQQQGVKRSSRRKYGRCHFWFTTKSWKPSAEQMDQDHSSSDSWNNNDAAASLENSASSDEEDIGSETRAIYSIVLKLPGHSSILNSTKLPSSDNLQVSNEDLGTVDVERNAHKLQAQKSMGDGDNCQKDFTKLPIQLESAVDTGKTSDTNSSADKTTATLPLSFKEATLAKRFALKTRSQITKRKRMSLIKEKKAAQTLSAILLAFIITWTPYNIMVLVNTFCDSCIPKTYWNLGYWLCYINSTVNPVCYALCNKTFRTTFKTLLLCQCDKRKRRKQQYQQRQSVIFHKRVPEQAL

[28] = Glutathione reactivity in human hepatic microsomes assessed as GSH-adduct formation; format: ADME, Liver, Microsome
[29] = Positive allosteric modulation of dog M4 receptor assessed as increase in acetylcholine-induced calcium mobilization; parameters: species or system Canis lupus familiaris; in short: as §1
[30] = Unbound plasma concentration in rat; format: ADME, cell-free
[31] = Drug metabolism in dog cryopreserved hepatocytes assessed as metabolite M1 formation; format: ADME, cell-based, Canis lupus familiaris, Hepatocyte
[32] = Drug metabolism in cynomolgus monkey cryopreserved hepatocytes assessed as metabolite M4 formation; format: ADME, cell-based, Macaca fascicularis, Hepatocyte
[33] = Drug metabolism in cynomolgus monkey cryopreserved hepatocytes assessed as metabolite M3 formation; format: ADME, cell-based, Macaca fascicularis, Hepatocyte
[34] = Drug metabolism in cynomolgus monkey cryopreserved hepatocytes assessed as metabolite M7 formation; format: ADME, cell-based, Macaca fascicularis, Hepatocyte
[35] = Unbound brain concentration in rat; format: ADME, tissue-based

## Cc1nnc2sc(C(=O)NCc3ccc(-c4cccnc4F)cc3)c(N)c2c1C
[1]
  pEC50: 7.06
[2]
  EC50: 0.091 µM
[3]
  Kp uu at 2 h: 4.8
[4]
  Drug metabolism: Metabolite_Detected
[5]
  solubility: < 0.5 µM
[6]
  IC50: 19 µM
[7]
  bioavailability: 61%
[8]
  EC50: > 30 µM
[9]
  Drug metabolism: Metabolite_Detected
[10]
  Kp: 0.11
[11]
  Drug metabolism: Metabolite_Detected
[12]
  Drug metabolism: Metabolite_Detected
[13]
  EC50: > 30 µM
[14]
  beta t1/2: 2.7 h
[15]
  EC50: > 30 µM
[16]
  Activity: Non-Toxic
[17]
  IC50: 11 µM
[18]
  Drug metabolism: Metabolite_Detected
[19]
  EC50: > 30 µM
[20]
  IC50: > 30 µM
[21]
  fraction unbound: 0.011
[22]
  Drug metabolism: Metabolite_Detected
[23]
  Drug metabolism: Metabolite_Detected
[24]
  Drug metabolism: Metabolite_Detected
[25]
  EC50 at 48 h: > 50 µM
[26]
  Drug metabolism: Metabolite_Detected
[27]
  EC50: > 30 µM
[28]
  Activity: Not Active
[29]
  EC50: 0.111 µM
  pEC50: 6.95
[30]
  fraction unbound: 0.002
[31]
  Drug metabolism: Metabolite_Detected
[32]
  Drug metabolism: Metabolite_Detected
[33]
  Drug metabolism: Metabolite_Detected
[34]
  Drug metabolism: Metabolite_Detected
[35]
  fraction unbound: 0.02
